Sampled rows, rich in hits. Any-hit rate of the full collection: about 2.5%.
KLK7 zymogen act = activators of human kallikrein-7 zymogen. P49862. purified proKLK7, EDANS-DABCYL substrate fluorescence; 100% is mature enzyme control, 0% vehicle. activation, % at 7 µM. actives 0.9% (n = 370,000). AID 652039;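 active = activation above the mean of all tested compounds plus 3 SD, computed per campaign excluding outliers beyond control limits, cut at about 13% in these data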
Target sequence (P49862 whole entry, looked up): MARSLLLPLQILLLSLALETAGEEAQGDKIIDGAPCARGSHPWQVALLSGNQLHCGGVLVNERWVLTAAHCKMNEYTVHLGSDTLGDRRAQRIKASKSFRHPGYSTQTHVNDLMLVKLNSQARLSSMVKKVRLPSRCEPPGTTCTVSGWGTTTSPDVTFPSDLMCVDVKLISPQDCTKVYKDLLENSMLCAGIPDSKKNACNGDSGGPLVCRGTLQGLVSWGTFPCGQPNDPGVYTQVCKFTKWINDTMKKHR
ADAM17 inh = inhibits human ADAM17 | recombinant ADAM17, EDANS/DABCYL FRET peptide cleavage | inhibition, % at 6.95 µM | actives 0.83% (n = 370,000);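 active = inhibition above the mean of compounds lying between control limits plus 3 SD, set per campaign, cut at about 8.5% in these data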;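 note: 0% = DMSO-only wells as the low control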
NR2E3 ag-1 = activates human photoreceptor nuclear receptor NR2E3 | Q9Y5X4 | actives 0.12% (n = 320,000) | GST-NR2E3/biotin-RetCOR TR-FRET, 1536-well | inhibition of corepressor binding, % at 4.78 µM;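 active = percent inhibition above the cutoff of mean plus 3 SD of all tested compounds, set per screening campaign, cut at about 20% in these data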;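 note: 0% = DMSO wells and 100% = biotin wells as full block of FRET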
Target sequence (Q9Y5X4 whole entry, looked up): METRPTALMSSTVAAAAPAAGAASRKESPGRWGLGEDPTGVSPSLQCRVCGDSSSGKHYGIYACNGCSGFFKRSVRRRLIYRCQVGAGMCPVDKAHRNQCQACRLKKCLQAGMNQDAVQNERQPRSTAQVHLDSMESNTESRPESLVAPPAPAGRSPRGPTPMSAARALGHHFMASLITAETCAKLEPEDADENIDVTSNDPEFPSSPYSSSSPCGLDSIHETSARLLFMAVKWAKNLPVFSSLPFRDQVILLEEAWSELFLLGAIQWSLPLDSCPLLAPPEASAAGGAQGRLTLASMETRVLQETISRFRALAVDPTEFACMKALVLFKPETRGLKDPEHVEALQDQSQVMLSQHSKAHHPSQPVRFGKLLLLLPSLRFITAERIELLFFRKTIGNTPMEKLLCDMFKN
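Material: NR2E3–RetCOR corepressor complex / Amount: 1.35 nM GST-NR2E3 / Medium: Tris pH 7.5 / Compound: single nominal compound dose of 4.8 µM / Incubation: 5 h at 4 °C / Technique: TR-FRET, Eu(K)-anti-GST donor, streptavidin-D2 acceptor, ex 340, em 617/671 nm / Read-out basis: percent loss of FRET ratio relative to control wells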
NR2E3 ag-2 = activates human NR2E3 receptor; CHO-S Gal4-NCOR/VP16-NR2E3 two-hybrid, luciferase; inhibition of corepressor binding, % at 3.98 µM; AID 602229; Q9Y5X4; actives 0.35% (n = 360,000);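 active = inhibition above the mean of all tested compounds plus 3 SD, cut at about 70% in these data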;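 note: 0% = DMSO with NR2E3 transfected cells and 100% = cells lacking NR2E3 construct; higher means lower luciferase signal from less NR2E3 corepressor binding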
ADAM10 inh = inhibitors of human ADAM10; O14672; recombinant ADAM10, EDANS/DABCYL FRET peptide cleavage, 3 h; inhibition, % at 7 µM; actives 0.62% (n = 370,000);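 active = inhibition above a per-campaign cutoff equal to the mean of compounds falling between control-based bounds plus 3 SD, cut at about 20% in these data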;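 note: 0% = DMSO wells while the 100% control is not disclosed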
GASC-1 inh = human JMJD2C demethylase inhibition; Q9H3R0; GST-JMJD2C(1-420) H3K9me3 demethylation, DELFIA europium; inhibition, % at 2.35 µM; actives 0.069% (n = 330,000); AID 2099;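 active = more than half of a compound's replicate wells show inhibition beyond 50%, single wells judged on their own value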;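 note: signal counts dimethyl H3K9 product captured on neutravidin plate; 0% = median of DMSO wells and 100% = 0.3 times that DMSO median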
ADAM10 counter = ADAM10 inhibition, counter-screen for ADAM17 exosite hits. recombinant ADAM10, EDANS/DABCYL FRET peptide cleavage, 3 h. actives 47% (n = 2,900). AID 743256. shares compounds with ADAM17 inh. inhibition, % at 6.95 µM;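 active = mean inhibition over the triplicate runs exceeds the activity threshold set in the earlier primary screen, cut at about 20% in these data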;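 note: 0% = DMSO wells and 100% = marimastat wells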
ADAM17 confirm = confirmation of inhibitors of human ADAM17; shares compounds with ADAM17 inh; recombinant ADAM17, EDANS/DABCYL QFRET peptide cleavage; inhibition, % at 6.95 µM; actives 65% (n = 2,900); AID 743257;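 active = mean inhibition across replicates above the hit cutoff set in the primary screen, cut at about 8.5% in these data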;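 note: 0% = DMSO wells and 100% = marimastat wells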
Numbers without * were called inactive.

How did CN1CCS/C1=C/C=C1\SC(=S)N(CC(=O)O)C1=O do in these assays?
KLK7 zymogen act: -0.3; ADAM17 inh: 8.9*; NR2E3 ag-1: -7.8; NR2E3 ag-2: 0.6; ADAM10 inh: 15.4; GASC-1 inh: -2.6; ADAM10 counter: 26.8*; ADAM17 confirm: 13.1*

What do the screens show for `CCCCN1C(=O)/C(=C/C=C2\SCCN2C)SC1=S`?
KLK7 zymogen act: -0.2; ADAM17 inh: 12.0*; NR2E3 ag-2: -120.1; ADAM10 inh: 15.2; GASC-1 inh: -3.6; ADAM10 counter: 24.5*; ADAM17 confirm: 15.7*

Results for O=C(CN1C(=O)CC(c2ccccc2)S(=O)(=O)c2ccccc21)N1CCCC1 (stereo not drawn) ?
KLK7 zymogen act: -0.2; ADAM17 inh: -1.6; NR2E3 ag-1: 4.2; NR2E3 ag-2: -13.5; ADAM10 inh: -1.6; GASC-1 inh: -19.7

Results for COc1ccc2c(C(F)(F)F)cc(=O)oc2c1C ?
KLK7 zymogen act: -0.6; ADAM17 inh: 9.8*; NR2E3 ag-1: -5.7; NR2E3 ag-2: -14.0; ADAM10 inh: 13.0; GASC-1 inh: 22.5; ADAM10 counter: 17.1; ADAM17 confirm: 7.9

How did CC(Sc1nc2ccccc2s1)C(=O)N(C)Cc1ccccc1 (stereo not drawn) do in these assays?
KLK7 zymogen act: -0.7; ADAM17 inh: 8.8*; NR2E3 ag-1: 3.3; NR2E3 ag-2: -6.3; ADAM10 inh: -2.1; GASC-1 inh: 4.3; ADAM10 counter: 5.4; ADAM17 confirm: 3.9

How did CCOC(=O)CC[C@@H]1CC[C@]2(CCCN(Cc3cccs3)C2)O1 do in these assays?
KLK7 zymogen act: -0.5; ADAM17 inh: 1.9; ADAM10 inh: 3.0

What do the screens show for `COC(=O)C(C(=O)OC)C1OC23CN(S(=O)(=O)c4ccc(C)cc4)C=CC2(C)C3c2ccccc21` (stereo not drawn)?
KLK7 zymogen act: 0.1; ADAM17 inh: 6.4; ADAM10 inh: 12.3

Results for COc1ccc(O)c(/C=N/Nc2nc(C)cc(-c3ccccc3)n2)c1 ?
KLK7 zymogen act: -2.3; ADAM17 inh: 5.2; NR2E3 ag-1: -1.9; NR2E3 ag-2: -17.2; ADAM10 inh: 7.0; GASC-1 inh: -0.1

What do the screens show for `CCOC(=O)[C@]12CCCC=C1N(CCC1=CCCCC1)C(=O)[C@H](CC(=O)NCc1cccc3ccccc13)C2`?
KLK7 zymogen act: -0.4; ADAM17 inh: 1.8; ADAM10 inh: -6.9

Results for Nc1nc2ccccc2n1S(=O)(=O)c1ccccc1 ?
KLK7 zymogen act: 0.3; ADAM17 inh: 9.0*; NR2E3 ag-2: -4.2; ADAM10 inh: -0.8; ADAM10 counter: 5.3; ADAM17 confirm: 4.1

What do the screens show for `CC(=O)N1Cc2cc(C(=O)NCC(F)(F)F)nc(-c3cccc(-c4cc5ccccc5o4)c3)c2[C@H]1CCO`?
KLK7 zymogen act: 0.2; ADAM17 inh: -0.6; NR2E3 ag-2: -10.9; ADAM10 inh: -3.5

What do the screens show for `COc1ccc(-c2csc(NC(=O)COc3ccc(N(C)S(=O)(=O)c4ccc(C)cc4)cc3)n2)cc1`?
KLK7 zymogen act: 0.2; ADAM17 inh: 9.9*; NR2E3 ag-1: 0.0; NR2E3 ag-2: -11.2; ADAM10 inh: 10.7; GASC-1 inh: -0.8; ADAM10 counter: 11.7; ADAM17 confirm: 8.5

What do the screens show for `Cc1cc(NC(=O)c2ccccc2NS(=O)(=O)c2c(C)c(C)cc(C)c2C)no1`?
KLK7 zymogen act: -3.0; ADAM17 inh: -25.2; NR2E3 ag-1: -3.8; NR2E3 ag-2: 5.5; ADAM10 inh: -71.3; GASC-1 inh: 2.8

What do the screens show for `O=C(Cc1c(Cl)cccc1Cl)Nc1ccncc1Cl`?
KLK7 zymogen act: 0.1; ADAM17 inh: -3.0; NR2E3 ag-1: 3.9; NR2E3 ag-2: 22.2; ADAM10 inh: -7.8; GASC-1 inh: 9.0

Results for O=C(COc1ccccc1F)NNC(=O)c1cccc(-n2cccc2)c1 ?
KLK7 zymogen act: 0.3; ADAM17 inh: 14.7*; NR2E3 ag-1: 3.4; NR2E3 ag-2: -0.5; ADAM10 inh: 11.1; GASC-1 inh: -5.0; ADAM10 counter: -0.7; ADAM17 confirm: 3.0

What do the screens show for `C[C@H]1COc2cc(Br)ccc2S(=O)(=O)N1Cc1cn(CCC2OCCCO2)nn1`?
KLK7 zymogen act: 0.0; ADAM17 inh: -2.9; ADAM10 inh: 0.3

Results for O=C(NNC(=O)c1csc(-c2ccccc2)n1)c1ccccc1 ?
KLK7 zymogen act: 0.4; ADAM17 inh: 8.8*; NR2E3 ag-2: -4.4; ADAM10 inh: 11.0; ADAM10 counter: -10.1; ADAM17 confirm: -3.5

What do the screens show for `Cn1c(=O)c2cc(NC(=O)NCc3ccc(F)cc3)ccc2n1C/C=C/c1ccccc1`?
KLK7 zymogen act: -6.2; ADAM17 inh: -111.7; NR2E3 ag-2: -14.1; ADAM10 inh: -435.5

How did C=CCC[C@H](Cc1ccc(F)cc1)C(=O)OC[C@@H](NC(=O)[C@@H](CC=C)CC(=O)N(CCO)Cc1ccccc1)C(C)(C)C do in these assays?
KLK7 zymogen act: 0.5; ADAM17 inh: 12.4*; NR2E3 ag-2: 19.6; ADAM10 inh: 19.5; GASC-1 inh: -3.9; ADAM10 counter: 38.4*; ADAM17 confirm: 19.4*

What do the screens show for `Cc1cc(OCc2cc(C(=O)N3CCN(CC4CC4)CC3)no2)cc(C)c1Cl`?
KLK7 zymogen act: 0.2; ADAM17 inh: 0.3; NR2E3 ag-1: -1.1; NR2E3 ag-2: -19.0; ADAM10 inh: -7.9

Results for Cc1ccc(NC(=S)NCCc2ccc(F)cc2)c(C)c1 ?
KLK7 zymogen act: -0.6; ADAM17 inh: -2.4; NR2E3 ag-1: -0.8; NR2E3 ag-2: 17.9; ADAM10 inh: -2.8; GASC-1 inh: 10.5

What do the screens show for `O=C(N[C@H]1C/C=C\C[C@@H](CC(=O)N(CCO)Cc2ccccc2)C(=O)N[C@H](Cc2c[nH]c3ccccc23)COC1=O)OCC1c2ccccc2-c2ccccc21`?
KLK7 zymogen act: 0.9; ADAM17 inh: 10.3*; NR2E3 ag-2: -36.2; ADAM10 inh: 9.2; GASC-1 inh: 3.9; ADAM10 counter: 21.0*; ADAM17 confirm: 13.0*

What do the screens show for `O=C(/C=C/c1ccccc1O)c1ccc(Cl)cc1`?
KLK7 zymogen act: 0.5; ADAM17 inh: 10.0*; NR2E3 ag-1: -1.4; NR2E3 ag-2: -49.7; ADAM10 inh: 18.8; GASC-1 inh: 3.2; ADAM10 counter: 14.0; ADAM17 confirm: 9.4*

High-throughput results as filed in PubChem.
